Laboratory results as given in ChEMBL document CHEMBL1145606, “Discovery of amino-acetonitrile derivatives, a new class of synthetic anthelmintic compounds” (2008).

Key:
Type in all cases: functional
[1] = system: Haemonchus contortus; experiment: Anthelmintic activity against benzimidazole-resistant Haemonchus contortus isolate by larva development assay
How it was run: (§1)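 Larval development assay: test compounds were embedded in an agar-based nutritive medium that supports development from eggs to third-stage larvae (L3). Plates were incubated for 6 days at 28 °C and 80% relative humidity, and egg hatching and larval development were recorded. Values are means of three experiments.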

[2] = system: Trichostrongylus colubriformis; experiment: Anthelmintic activity against levamisole-resistant Trichostrongylus colubriformis isolate by larva development assay; how it was run: as §1
[3] = system: Haemonchus contortus; experiment: Anthelmintic activity against Haemonchus contortus infected in gerbils assessed as reduction in worm count at 1 mg/kg, po; set-up: scale not given: the % may be the effect or the level left
How it was run: (§2)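 Gerbils (Meriones unguiculatus) were artificially infected with H. contortus larvae 6 days, or T. colubriformis larvae 5 days, before treatment. They were then dosed orally or subcutaneously, and controls received a placebo formulation. Three days post-treatment the animals were sacrificed and dissected for worm recovery.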

[4] = system: Trichostrongylus colubriformis; experiment: Anthelmintic activity against Trichostrongylus colubriformis infected in gerbils assessed as reduction in worm count at 1 mg/kg, po; set-up: scale not given: the % may be the effect or the level left; how it was run: as §2
[5] = system: Haemonchus contortus; experiment: Anthelmintic activity against Haemonchus contortus infected in gerbils assessed as reduction in worm count at 1 mg/kg, sc; set-up: scale not given: the % may be the effect or the level left; conditions: route subcutaneous; how it was run: as §2
[6] = system: Trichostrongylus colubriformis; experiment: Anthelmintic activity against Trichostrongylus colubriformis infected in gerbils assessed as reduction in worm count at 1 mg/kg, sc; set-up: scale not given: the % may be the effect or the level left; conditions: route subcutaneous; how it was run: as §2
[7] = system: Haemonchus contortus; experiment: Anthelmintic activity against Haemonchus contortus infected in gerbils assessed as reduction in worm count at 10 mg/kg, po; set-up: scale not given: the % may be the effect or the level left; how it was run: as §2
[8] = system: Trichostrongylus colubriformis; experiment: Anthelmintic activity against Trichostrongylus colubriformis infected in gerbils assessed as reduction in worm count at 10 mg/kg, po; set-up: scale not given: the % may be the effect or the level left; how it was run: as §2
[9] = system: Haemonchus contortus; experiment: Anthelmintic activity against Haemonchus contortus infected in gerbils assessed as reduction in worm count at 3.2 mg/kg, po; set-up: scale not given: the % may be the effect or the level left; how it was run: as §2
[10] = system: Trichostrongylus colubriformis; experiment: Anthelmintic activity against Trichostrongylus colubriformis infected in gerbils assessed as reduction in worm count at 3.2 mg/kg, po; set-up: scale not given: the % may be the effect or the level left; how it was run: as §2

SMILES	EC100 [1] [ppm]	EC100 [2] [ppm]	other results
CC(C#N)(COc1cc(F)c(F)cc1C(F)(F)F)NC(=O)c1ccc(C(F)(F)F)cc1 (stereo not given)	0.032	0.032	Activity [3]: 89%; Activity [4]: 91%; Activity [5]: 94%; Activity [6]: 90%
CC(C#N)(COc1ccccc1Cl)NC(=O)c1cccc(OC(F)(F)F)c1 (stereo not given)	>10	10	–
CC(C#N)(COc1ccc(C#N)cc1C(F)(F)F)NC(=O)c1ccc(OC(F)(F)F)cc1 (stereo not given)	0.032	0.1	Activity [3]: 95%; Activity [4]: 98%; Activity [5]: 91%; Activity [6]: 97%
CC(C#N)(COc1ccccc1C(F)(F)F)NC(=O)c1ccc(-c2ccccc2)cc1 (stereo not given)	>10	>10	–
CC(C#N)(COc1ccc(C(F)(F)F)cc1)NC(=O)c1ccc(C(F)(F)F)cc1 (stereo not given)	>10	>10	–
CC(C#N)(COc1cc(F)c(F)cc1C(F)(F)F)NC(=O)c1ccc(OC(F)(F)F)cc1 (stereo in doubt; 19)	0.01	0.032	Activity [3]: 99%; Activity [4]: 73%; Activity [5]: 99%; Activity [6]: 75%
CC(C#N)(COc1ccccc1Br)NC(=O)c1ccc(OC(F)(F)F)cc1 (stereo not given)	0.032	0.032	Activity [7]: 97%; Activity [8]: 99%
C[C@](C#N)(COc1cc(C#N)ccc1C(F)(F)F)NC(=O)c1ccc(SC(F)(F)F)cc1 [MONEPANTEL]	0.0032	0.01	–
CC(C#N)(COc1ccccc1F)NC(=O)c1ccc(C(F)(F)F)cc1 (stereo not given)	1	1	–
CC(C#N)(COc1ccccc1Cl)NC(=O)c1ccc(C(F)(F)F)cc1 (stereo not given)	0.032	0.032	Activity [7]: 88%; Activity [8]: 19%
CC(C#N)(COc1ccccc1C(F)(F)F)NC(=O)c1ccccc1 (stereo not given)	10	>10	–
CC(C#N)(COc1cccc(Cl)c1Cl)NC(=O)c1ccc(C(F)(F)F)cc1 (stereo not given)	0.1	0.1	Activity [7]: 84%; Activity [8]: 67%
CC(C#N)(COc1cc(Cl)ccc1Cl)NC(=O)c1ccc(OC(F)(F)F)cc1 (stereo not given)	0.01	0.032	Activity [9]: 68%; Activity [10]: 89%
CC(C#N)(COc1ccccc1Cl)NC(=O)c1ccc(OC(F)(F)F)cc1 (stereo not given)	0.032	0.032	–
CC(C#N)(COc1cc(F)ccc1Cl)NC(=O)c1ccc(OC(F)(F)F)cc1 (stereo not given)	0.01	0.032	Activity [9]: 92%; Activity [10]: 79%
CC(C#N)(COc1c(Cl)cccc1Cl)NC(=O)c1ccc(C(F)(F)F)cc1 (stereo not given)	>10	>10	–
CC(C#N)(COc1cc(C#N)ccc1C(F)(F)F)NC(=O)c1ccc(OC(F)(F)F)cc1 (stereo not given)	0.01	0.032	Activity [3]: 95%; Activity [4]: 85%; Activity [5]: 97%; Activity [6]: 75%
CC(C#N)(COc1cc(F)c(F)cc1C(F)(F)F)NC(=O)c1ccc(SC(F)(F)F)cc1 (stereo not given)	0.032	0.032	Activity [3]: 84%; Activity [4]: 98%; Activity [5]: 73%; Activity [6]: 90%
CC(C#N)(COc1cc(C#N)ccc1C(F)(F)F)NC(=O)c1ccc(C(F)(F)F)cc1 (stereo not given)	0.032	0.1	Activity [3]: 97%; Activity [4]: 87%; Activity [5]: 90%; Activity [6]: 72%
CC(C#N)(COc1cc(F)c(F)cc1C(F)(F)F)NC(=O)c1ccc(OC(F)(F)F)cc1 (single isomer, unassigned; (+))	1	3.2	–
CC(C#N)(COc1ccc(C#N)cc1C(F)(F)F)NC(=O)c1ccc(SC(F)(F)F)cc1 (stereo not given)	0.032	0.032	Activity [3]: 90%; Activity [4]: 98%; Activity [5]: 92%; Activity [6]: 86%

SMILES	EC100 [1] [ppm]	EC100 [2] [ppm]	other results
CC(C#N)(COc1ccccc1C(F)(F)F)NC(=O)c1ccc(OC(F)(F)F)cc1 (stereo not given)	0.01	0.01	Activity [7]: 98%; Activity [8]: 97%
CC(C#N)(COc1ccccc1Cl)NC(=O)c1ccc(F)cc1 (stereo not given)	3.2	1	–
CC(C#N)(COc1cccc(F)c1)NC(=O)c1ccc(OC(F)(F)F)cc1 (stereo not given)	0.32	1	–
CC(C#N)(COc1cc(F)ccc1Br)NC(=O)c1ccc(OC(F)(F)F)cc1 (stereo not given)	0.01	0.1	Activity [9]: 90%; Activity [10]: 99%
C[C@@](C#N)(COc1cc(C#N)ccc1C(F)(F)F)NC(=O)c1ccc(SC(F)(F)F)cc1	10	>10	–
CC(C#N)(COc1ccccc1Cl)NC(=O)c1ccccc1C(F)(F)F (stereo not given)	>10	>10	–
c1ccc([C@H]2CN3CCSC3=N2)cc1 [LEVAMISOLE]	0.32	10	–
CC(C#N)(COc1ccc(C#N)cc1C(F)(F)F)NC(=O)c1ccc(C(F)(F)F)cc1 (stereo not given)	0.1	0.1	Activity [3]: 97%; Activity [4]: 91%
CC(C#N)(COc1c(F)cc(F)cc1F)NC(=O)c1ccc(OC(F)(F)F)cc1 (stereo not given)	>10	>10	–
CC(C#N)(COc1cc(F)c(F)cc1Br)NC(=O)c1ccc(OC(F)(F)F)cc1 (stereo not given)	0.01	0.032	Activity [9]: 100%; Activity [10]: 97%
CC(C#N)(COc1ccc(F)cc1Cl)NC(=O)c1ccc(OC(F)(F)F)cc1 (stereo not given)	0.032	0.032	Activity [9]: 98%; Activity [10]: 77%
CC(C#N)(COc1ccccc1Cl)NC(=O)c1ccc(C(F)(F)F)cc1F (stereo not given)	0.32	0.32	–
CC(C#N)(COc1ccccc1Cl)NC(=O)c1ccc(Cl)cc1 (stereo not given)	0.32	0.32	–
c1ccc2[nH]c(-c3cscn3)nc2c1 [THIABENDAZOLE]	10	1	–
CC(C#N)(COc1cc(C#N)ccc1C(F)(F)F)NC(=O)c1ccc(SC(F)(F)F)cc1 (stereo not given)	0.01	0.032	Activity [3]: 100%; Activity [4]: 100%; Activity [5]: 99%; Activity [6]: 84%
CC(C#N)(COc1ccccc1C(F)(F)F)NC(=O)c1ccc(SC(F)(F)F)cc1 (stereo not given)	0.032	0.032	Activity [7]: 77%; Activity [8]: 99%
CC(C#N)(COc1ccc(Cl)cc1Cl)NC(=O)c1ccc(OC(F)(F)F)cc1 (stereo not given)	0.1	0.1	Activity [7]: 94%; Activity [8]: 100%
CC(C#N)(COc1cc(F)c(F)cc1C(F)(F)F)NC(=O)c1ccc(OC(F)(F)F)cc1 (single isomer, unassigned; (-))	0.0032	0.01	–
Cc1ccc(C(=O)NC(C)(C#N)COc2ccccc2Cl)cc1 (stereo not given)	>10	>10	–
CCc1ccccc1OCC(C)(C#N)NC(=O)c1ccc(OC(F)(F)F)cc1 (stereo not given)	0.32	0.32	–
CC(C#N)(COc1ccccc1)NC(=O)c1ccc(C(F)(F)F)cc1 (stereo not given)	>10	>10	–
